# Measured values from ChEMBL document CHEMBL3124838, “Discovery of 6-aryl-azabenzimidazoles that inhibit the TBK1/IKK-ε kinases” (Bioorg Med Chem Lett, 2014).
# Target: Glycogen synthase kinase-3 beta (Homo sapiens) (UniProt P49841)
# Assay: Inhibition of human GSK3beta assessed as residual activity at 1 uM relative to control
row,Structure (SMILES),Activity [%]
1,COc1ccc(-c2nc3cc(-c4csc(C(=O)NCC(C)(C)C)c4)cnc3[nH]2)cc1,106
2,COc1ccc(-c2nc3cc(-c4csc(C(=O)NCC(C)C)c4)cnc3[nH]2)cc1,102
3,COc1ccc(-c2nc3cc(-c4csc(C(=O)NCCC(C)C)c4)cnc3[nH]2)cc1,83

# Target: Calcium/calmodulin-dependent protein kinase type II subunit beta (Homo sapiens) (UniProt Q13554)
# Assay: Inhibition of human CaMK2beta assessed as residual activity at 1 uM relative to control
# Calcium/calmodulin-dependent protein kinase type II subunit beta (Homo sapiens), sequence (Q13554 whole entry): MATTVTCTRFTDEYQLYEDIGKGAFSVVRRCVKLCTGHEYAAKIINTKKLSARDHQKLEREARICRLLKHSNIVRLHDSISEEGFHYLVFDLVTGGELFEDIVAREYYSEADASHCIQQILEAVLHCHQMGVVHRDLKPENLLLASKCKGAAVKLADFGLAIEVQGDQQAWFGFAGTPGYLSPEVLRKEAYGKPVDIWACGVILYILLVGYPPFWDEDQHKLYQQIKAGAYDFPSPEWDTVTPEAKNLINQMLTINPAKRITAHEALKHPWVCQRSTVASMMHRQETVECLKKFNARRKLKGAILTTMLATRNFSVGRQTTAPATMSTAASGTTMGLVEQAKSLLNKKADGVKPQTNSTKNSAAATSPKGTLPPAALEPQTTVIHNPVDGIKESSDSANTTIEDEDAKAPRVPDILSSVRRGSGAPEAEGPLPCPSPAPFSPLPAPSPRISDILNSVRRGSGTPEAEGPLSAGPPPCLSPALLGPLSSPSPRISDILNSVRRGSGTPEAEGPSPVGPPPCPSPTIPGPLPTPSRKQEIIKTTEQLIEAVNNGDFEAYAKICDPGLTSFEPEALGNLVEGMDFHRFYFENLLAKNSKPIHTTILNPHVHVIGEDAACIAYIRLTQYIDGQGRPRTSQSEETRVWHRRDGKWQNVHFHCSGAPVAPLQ
row,Structure (SMILES),Activity [%]
1,COc1ccc(-c2nc3cc(-c4csc(C(=O)NCC(C)(C)C)c4)cnc3[nH]2)cc1,98
2,COc1ccc(-c2nc3cc(-c4csc(C(=O)NCC(C)C)c4)cnc3[nH]2)cc1,96
3,COc1ccc(-c2nc3cc(-c4csc(C(=O)NCCC(C)C)c4)cnc3[nH]2)cc1,97

# Target: Serine/threonine-protein kinase PLK1 (Homo sapiens) (UniProt P53350)
# Assay: Inhibition of human PLK1 assessed as residual activity at 1 uM relative to control
# Serine/threonine-protein kinase PLK1 (Homo sapiens), sequence (P53350 whole entry): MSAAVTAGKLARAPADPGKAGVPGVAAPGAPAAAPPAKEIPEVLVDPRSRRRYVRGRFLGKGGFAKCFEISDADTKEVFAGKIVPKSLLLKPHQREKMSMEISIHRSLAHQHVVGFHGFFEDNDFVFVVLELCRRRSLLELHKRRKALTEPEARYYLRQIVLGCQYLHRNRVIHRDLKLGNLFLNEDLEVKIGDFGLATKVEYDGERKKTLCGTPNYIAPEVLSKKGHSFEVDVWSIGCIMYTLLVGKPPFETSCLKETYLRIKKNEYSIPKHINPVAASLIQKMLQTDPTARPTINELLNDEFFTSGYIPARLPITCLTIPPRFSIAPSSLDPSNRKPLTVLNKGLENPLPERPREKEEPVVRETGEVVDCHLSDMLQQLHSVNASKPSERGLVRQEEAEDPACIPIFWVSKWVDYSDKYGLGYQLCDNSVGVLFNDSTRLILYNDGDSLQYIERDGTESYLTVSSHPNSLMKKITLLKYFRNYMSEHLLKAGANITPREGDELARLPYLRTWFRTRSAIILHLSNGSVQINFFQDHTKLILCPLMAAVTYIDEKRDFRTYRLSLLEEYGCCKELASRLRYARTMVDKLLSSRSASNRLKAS
row,Structure (SMILES),Activity [%]
1,COc1ccc(-c2nc3cc(-c4csc(C(=O)NCC(C)(C)C)c4)cnc3[nH]2)cc1,110
2,COc1ccc(-c2nc3cc(-c4csc(C(=O)NCC(C)C)c4)cnc3[nH]2)cc1,105
3,COc1ccc(-c2nc3cc(-c4csc(C(=O)NCCC(C)C)c4)cnc3[nH]2)cc1,112

# Target: MAP kinase-activated protein kinase 2 (Homo sapiens) (UniProt P49137)
# Assay: Inhibition of human MAPKAP-K2 assessed as residual activity at 1 uM relative to control
# MAP kinase-activated protein kinase 2 (Homo sapiens), sequence (P49137 whole entry, looked up): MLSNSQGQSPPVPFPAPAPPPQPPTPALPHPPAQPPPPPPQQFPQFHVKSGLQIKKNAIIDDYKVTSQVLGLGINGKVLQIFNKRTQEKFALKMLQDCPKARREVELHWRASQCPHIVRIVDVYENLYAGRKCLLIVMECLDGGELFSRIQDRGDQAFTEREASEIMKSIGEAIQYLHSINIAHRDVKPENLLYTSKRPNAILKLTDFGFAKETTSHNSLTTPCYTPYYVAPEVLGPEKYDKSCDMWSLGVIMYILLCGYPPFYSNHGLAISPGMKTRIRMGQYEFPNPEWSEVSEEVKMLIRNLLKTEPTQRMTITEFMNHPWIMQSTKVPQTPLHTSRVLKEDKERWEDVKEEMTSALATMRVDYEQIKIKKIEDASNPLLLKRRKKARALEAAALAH
row,Structure (SMILES),Activity [%]
1,COc1ccc(-c2nc3cc(-c4csc(C(=O)NCC(C)(C)C)c4)cnc3[nH]2)cc1,98
2,COc1ccc(-c2nc3cc(-c4csc(C(=O)NCC(C)C)c4)cnc3[nH]2)cc1,101
3,COc1ccc(-c2nc3cc(-c4csc(C(=O)NCCC(C)C)c4)cnc3[nH]2)cc1,94

# Target: Tyrosine-protein kinase JAK2 (Homo sapiens) (UniProt O60674)
# Assay: Inhibition of human JAK2 assessed as residual activity at 1 uM relative to control
row,Structure (SMILES),Activity [%]
1,COc1ccc(-c2nc3cc(-c4csc(C(=O)NCC(C)(C)C)c4)cnc3[nH]2)cc1,105
2,COc1ccc(-c2nc3cc(-c4csc(C(=O)NCC(C)C)c4)cnc3[nH]2)cc1,108
3,COc1ccc(-c2nc3cc(-c4csc(C(=O)NCCC(C)C)c4)cnc3[nH]2)cc1,100

# Target: T1, Interleukin-1 receptor-associated kinase 4 (Homo sapiens) (UniProt Q9NWZ3)
# T1 sequence (whole entry): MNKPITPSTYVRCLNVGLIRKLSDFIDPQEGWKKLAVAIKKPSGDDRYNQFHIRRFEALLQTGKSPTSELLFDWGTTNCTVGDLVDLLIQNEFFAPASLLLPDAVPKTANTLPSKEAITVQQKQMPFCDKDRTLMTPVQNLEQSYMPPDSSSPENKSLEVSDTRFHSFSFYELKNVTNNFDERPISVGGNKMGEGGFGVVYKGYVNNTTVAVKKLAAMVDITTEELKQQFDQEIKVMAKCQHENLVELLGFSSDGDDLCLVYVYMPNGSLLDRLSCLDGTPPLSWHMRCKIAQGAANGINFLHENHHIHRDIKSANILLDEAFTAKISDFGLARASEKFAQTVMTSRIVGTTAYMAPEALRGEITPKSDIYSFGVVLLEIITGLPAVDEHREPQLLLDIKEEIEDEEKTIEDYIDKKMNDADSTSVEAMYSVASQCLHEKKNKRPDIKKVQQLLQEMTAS
# Assay: Inhibition of human IRAK4 assessed as residual activity at 1 uM relative to control
row,Structure (SMILES),Activity [%]
1,COc1ccc(-c2nc3cc(-c4csc(C(=O)NCC(C)(C)C)c4)cnc3[nH]2)cc1,81
2,COc1ccc(-c2nc3cc(-c4csc(C(=O)NCC(C)C)c4)cnc3[nH]2)cc1,75
3,COc1ccc(-c2nc3cc(-c4csc(C(=O)NCCC(C)C)c4)cnc3[nH]2)cc1,81

# Target: Tyrosine-protein kinase ABL1 (Homo sapiens) (UniProt P00519)
# Assay: Inhibition of human ABL assessed as residual activity at 1 uM relative to control
row,Structure (SMILES),Activity [%]
1,COc1ccc(-c2nc3cc(-c4csc(C(=O)NCC(C)(C)C)c4)cnc3[nH]2)cc1,8
2,COc1ccc(-c2nc3cc(-c4csc(C(=O)NCC(C)C)c4)cnc3[nH]2)cc1,-2
3,COc1ccc(-c2nc3cc(-c4csc(C(=O)NCCC(C)C)c4)cnc3[nH]2)cc1,10

# Target: Phosphatidylinositol 4,5-bisphosphate 3-kinase catalytic subunit gamma isoform (Homo sapiens) (UniProt P48736)
# Assay: Inhibition of human PI3K p120gamma assessed as residual activity at 1 uM relative to control
row,Structure (SMILES),Activity [%]
1,COc1ccc(-c2nc3cc(-c4csc(C(=O)NCC(C)(C)C)c4)cnc3[nH]2)cc1,85
2,COc1ccc(-c2nc3cc(-c4csc(C(=O)NCC(C)C)c4)cnc3[nH]2)cc1,86
3,COc1ccc(-c2nc3cc(-c4csc(C(=O)NCCC(C)C)c4)cnc3[nH]2)cc1,90

# Target: Hepatocyte growth factor receptor (Homo sapiens) (UniProt P08581)
# Assay: Inhibition of human MET assessed as residual activity at 1 uM relative to control
# Hepatocyte growth factor receptor (Homo sapiens), sequence (P08581 whole entry): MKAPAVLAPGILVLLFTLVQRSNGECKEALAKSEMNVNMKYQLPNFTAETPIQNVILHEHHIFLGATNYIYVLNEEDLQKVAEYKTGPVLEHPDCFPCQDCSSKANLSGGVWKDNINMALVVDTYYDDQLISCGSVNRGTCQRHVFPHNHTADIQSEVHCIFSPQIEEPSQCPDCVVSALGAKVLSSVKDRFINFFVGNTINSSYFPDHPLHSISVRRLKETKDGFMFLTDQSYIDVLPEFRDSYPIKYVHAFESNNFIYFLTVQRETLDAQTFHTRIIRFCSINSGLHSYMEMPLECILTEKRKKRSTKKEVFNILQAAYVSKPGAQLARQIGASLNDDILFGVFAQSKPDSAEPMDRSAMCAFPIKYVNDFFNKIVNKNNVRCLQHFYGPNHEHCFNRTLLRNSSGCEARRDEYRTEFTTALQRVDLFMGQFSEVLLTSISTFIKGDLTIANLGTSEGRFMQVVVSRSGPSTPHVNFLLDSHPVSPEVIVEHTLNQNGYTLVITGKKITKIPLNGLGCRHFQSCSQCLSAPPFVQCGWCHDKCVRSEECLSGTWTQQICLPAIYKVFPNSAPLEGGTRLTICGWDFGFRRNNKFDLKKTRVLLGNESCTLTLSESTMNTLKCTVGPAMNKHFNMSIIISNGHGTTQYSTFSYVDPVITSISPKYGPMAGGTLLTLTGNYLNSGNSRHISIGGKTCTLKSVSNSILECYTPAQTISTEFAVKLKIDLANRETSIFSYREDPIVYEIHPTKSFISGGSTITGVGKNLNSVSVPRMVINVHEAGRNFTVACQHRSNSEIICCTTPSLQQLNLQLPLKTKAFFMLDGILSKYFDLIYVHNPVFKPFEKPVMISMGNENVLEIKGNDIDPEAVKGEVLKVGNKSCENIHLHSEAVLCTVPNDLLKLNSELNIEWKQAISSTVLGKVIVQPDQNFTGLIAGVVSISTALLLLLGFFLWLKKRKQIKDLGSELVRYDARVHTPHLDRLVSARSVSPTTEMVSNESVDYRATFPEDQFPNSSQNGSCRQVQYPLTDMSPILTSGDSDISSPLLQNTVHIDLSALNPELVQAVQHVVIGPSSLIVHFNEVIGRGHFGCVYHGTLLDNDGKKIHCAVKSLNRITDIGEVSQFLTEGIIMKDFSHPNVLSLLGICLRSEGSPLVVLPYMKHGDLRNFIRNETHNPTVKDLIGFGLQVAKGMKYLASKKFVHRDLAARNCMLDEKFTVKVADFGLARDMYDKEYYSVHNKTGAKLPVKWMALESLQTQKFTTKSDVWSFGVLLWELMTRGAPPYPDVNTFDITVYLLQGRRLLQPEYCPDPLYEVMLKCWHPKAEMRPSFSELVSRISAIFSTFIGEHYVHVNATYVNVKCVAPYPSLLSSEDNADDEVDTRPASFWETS
row,Structure (SMILES),Activity [%]
1,COc1ccc(-c2nc3cc(-c4csc(C(=O)NCC(C)(C)C)c4)cnc3[nH]2)cc1,114
2,COc1ccc(-c2nc3cc(-c4csc(C(=O)NCC(C)C)c4)cnc3[nH]2)cc1,107
3,COc1ccc(-c2nc3cc(-c4csc(C(=O)NCCC(C)C)c4)cnc3[nH]2)cc1,111

# Target: Proto-oncogene tyrosine-protein kinase ROS (Homo sapiens) (UniProt P08922)
# Assay: Inhibition of human ROS assessed as residual activity at 1 uM relative to control
row,Structure (SMILES),Activity [%]
1,COc1ccc(-c2nc3cc(-c4csc(C(=O)NCC(C)(C)C)c4)cnc3[nH]2)cc1,81
2,COc1ccc(-c2nc3cc(-c4csc(C(=O)NCC(C)C)c4)cnc3[nH]2)cc1,93
3,COc1ccc(-c2nc3cc(-c4csc(C(=O)NCCC(C)C)c4)cnc3[nH]2)cc1,82

# Target: T2, Dual specificity mitogen-activated protein kinase kinase 7 (Homo sapiens) (UniProt O14733)
# T2 sequence (whole entry): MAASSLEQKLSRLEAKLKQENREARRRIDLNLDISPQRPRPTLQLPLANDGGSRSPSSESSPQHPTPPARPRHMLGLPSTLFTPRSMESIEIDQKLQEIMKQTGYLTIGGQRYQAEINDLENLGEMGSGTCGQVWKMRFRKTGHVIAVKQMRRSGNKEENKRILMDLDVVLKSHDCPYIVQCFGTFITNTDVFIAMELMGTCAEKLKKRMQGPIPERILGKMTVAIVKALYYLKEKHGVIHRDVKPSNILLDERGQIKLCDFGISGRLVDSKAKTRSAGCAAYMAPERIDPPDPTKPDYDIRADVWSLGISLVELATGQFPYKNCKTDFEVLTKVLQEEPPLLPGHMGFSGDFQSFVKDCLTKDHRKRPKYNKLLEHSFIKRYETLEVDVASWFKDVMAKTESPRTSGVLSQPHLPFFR
# Assay: Inhibition of human MKK7beta assessed as residual activity at 1 uM relative to control
row,Structure (SMILES),Activity [%]
1,COc1ccc(-c2nc3cc(-c4csc(C(=O)NCC(C)(C)C)c4)cnc3[nH]2)cc1,88
2,COc1ccc(-c2nc3cc(-c4csc(C(=O)NCC(C)C)c4)cnc3[nH]2)cc1,94
3,COc1ccc(-c2nc3cc(-c4csc(C(=O)NCCC(C)C)c4)cnc3[nH]2)cc1,92

# Target: Focal adhesion kinase 1 (Homo sapiens) (UniProt Q05397)
# Assay: Inhibition of human FAK assessed as residual activity at 1 uM relative to control
# Focal adhesion kinase 1 (Homo sapiens), sequence (Q05397 2-1052 limits assumed): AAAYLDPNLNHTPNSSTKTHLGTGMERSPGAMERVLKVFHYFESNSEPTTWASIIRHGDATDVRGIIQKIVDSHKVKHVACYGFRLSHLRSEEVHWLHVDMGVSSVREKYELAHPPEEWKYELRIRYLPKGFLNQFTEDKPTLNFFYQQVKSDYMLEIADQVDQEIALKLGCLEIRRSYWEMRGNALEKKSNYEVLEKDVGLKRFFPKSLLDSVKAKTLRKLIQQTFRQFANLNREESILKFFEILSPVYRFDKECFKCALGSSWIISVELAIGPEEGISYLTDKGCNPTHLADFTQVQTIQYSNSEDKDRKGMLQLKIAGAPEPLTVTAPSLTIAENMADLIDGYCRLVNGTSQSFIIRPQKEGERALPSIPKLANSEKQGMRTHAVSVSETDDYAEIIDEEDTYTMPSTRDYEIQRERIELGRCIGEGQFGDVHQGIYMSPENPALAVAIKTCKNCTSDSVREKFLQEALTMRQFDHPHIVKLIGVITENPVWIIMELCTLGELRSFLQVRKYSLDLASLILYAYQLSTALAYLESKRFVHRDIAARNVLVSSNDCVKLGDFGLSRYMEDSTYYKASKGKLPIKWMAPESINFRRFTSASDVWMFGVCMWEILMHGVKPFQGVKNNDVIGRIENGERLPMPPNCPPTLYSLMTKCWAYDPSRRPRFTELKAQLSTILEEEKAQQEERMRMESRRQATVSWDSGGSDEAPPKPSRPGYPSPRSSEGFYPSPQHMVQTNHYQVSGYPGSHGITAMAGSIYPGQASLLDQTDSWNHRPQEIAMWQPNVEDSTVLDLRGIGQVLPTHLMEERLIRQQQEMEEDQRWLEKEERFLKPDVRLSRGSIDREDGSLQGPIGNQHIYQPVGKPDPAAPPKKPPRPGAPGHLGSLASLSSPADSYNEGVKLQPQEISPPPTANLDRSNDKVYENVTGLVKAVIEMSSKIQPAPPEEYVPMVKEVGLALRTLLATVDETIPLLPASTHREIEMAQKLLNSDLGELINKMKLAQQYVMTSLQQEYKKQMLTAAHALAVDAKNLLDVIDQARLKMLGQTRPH
row,Structure (SMILES),Activity [%]
1,COc1ccc(-c2nc3cc(-c4csc(C(=O)NCC(C)(C)C)c4)cnc3[nH]2)cc1,80
2,COc1ccc(-c2nc3cc(-c4csc(C(=O)NCC(C)C)c4)cnc3[nH]2)cc1,91
3,COc1ccc(-c2nc3cc(-c4csc(C(=O)NCCC(C)C)c4)cnc3[nH]2)cc1,90

# Target: T3, Inhibitor of nuclear factor kappa-B kinase subunit epsilon (Homo sapiens, UniProt Q14164)
# T3 sequence (Q14164 whole entry): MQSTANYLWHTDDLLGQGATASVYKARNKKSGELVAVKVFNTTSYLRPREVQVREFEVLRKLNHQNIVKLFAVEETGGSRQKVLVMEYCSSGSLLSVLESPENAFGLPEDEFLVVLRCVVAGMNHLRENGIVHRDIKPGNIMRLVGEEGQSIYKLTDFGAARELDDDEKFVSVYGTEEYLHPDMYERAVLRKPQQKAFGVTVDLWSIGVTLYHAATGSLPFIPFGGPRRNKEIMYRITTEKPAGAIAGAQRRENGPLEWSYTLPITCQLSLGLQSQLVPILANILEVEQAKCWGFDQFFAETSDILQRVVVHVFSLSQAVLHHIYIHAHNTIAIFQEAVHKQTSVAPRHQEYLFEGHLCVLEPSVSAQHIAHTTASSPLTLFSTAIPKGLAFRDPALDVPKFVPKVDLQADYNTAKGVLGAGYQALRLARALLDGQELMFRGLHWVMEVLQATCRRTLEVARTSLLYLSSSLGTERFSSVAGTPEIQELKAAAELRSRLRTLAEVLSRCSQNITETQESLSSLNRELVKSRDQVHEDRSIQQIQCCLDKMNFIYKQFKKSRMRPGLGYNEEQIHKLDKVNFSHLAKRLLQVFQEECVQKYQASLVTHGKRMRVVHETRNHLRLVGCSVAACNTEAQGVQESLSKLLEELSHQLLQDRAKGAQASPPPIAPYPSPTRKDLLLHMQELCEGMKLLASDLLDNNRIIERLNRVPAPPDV
# Assay: Inhibition of IKK-epsilon (unknown origin) using 5FAM-AKELDQGSLCTpSFVGTLQ-NH2 as substrate by microfluidic mobility shift assay
# Summary of the method: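 Recombinant IKK-ε (4 nM) in HEPES buffer with 1.5 µM 5FAM-labelled peptide substrate, ATP at its K_M, and 10 mM MgCl2. The 10-point titration used half-log serial dilutions. Reactions ran at room temperature for a set time, were quenched with EDTA-containing HEPES, and were read by microfluidic mobility shift. Percent inhibition came from the ratio of phosphorylated to total peptide.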
row,Structure (SMILES),IC50 [µM]
1,COc1ccc(-c2nc3cc(-c4csc(C(=O)NCC(C)(C)C)c4)cnc3[nH]2)cc1,0.497
2,COc1ccc(-c2nc3cc(-c4csc(C(=O)NCC(C)C)c4)cnc3[nH]2)cc1,0.273
3,COc1ccc(-c2nc3cc(-c4csc(C(=O)NCCC(C)C)c4)cnc3[nH]2)cc1,1.75

# Target: Cyclin-dependent kinase 2 (Homo sapiens, UniProt P24941)
# Assay: Inhibition of CDK2 (unknown origin)
row,Structure (SMILES),IC50 [µM]
1,COc1ccc(-c2nc3cc(-c4csc(C(=O)NCC(C)(C)C)c4)cnc3[nH]2)cc1,> 30
2,COc1ccc(-c2nc3cc(-c4csc(C(=O)NCC(C)C)c4)cnc3[nH]2)cc1,> 30
3,COc1ccc(-c2nc3cc(-c4csc(C(=O)NCCC(C)C)c4)cnc3[nH]2)cc1,> 30

# Target: Phosphatidylinositol 4-phosphate 5-kinase type-1 gamma (Homo sapiens) (UniProt O60331)
# Assay: Inhibition of human PIP5K1gamma assessed as residual activity at 1 uM relative to control
# Phosphatidylinositol 4-phosphate 5-kinase type-1 gamma (Homo sapiens), sequence (O60331 whole entry): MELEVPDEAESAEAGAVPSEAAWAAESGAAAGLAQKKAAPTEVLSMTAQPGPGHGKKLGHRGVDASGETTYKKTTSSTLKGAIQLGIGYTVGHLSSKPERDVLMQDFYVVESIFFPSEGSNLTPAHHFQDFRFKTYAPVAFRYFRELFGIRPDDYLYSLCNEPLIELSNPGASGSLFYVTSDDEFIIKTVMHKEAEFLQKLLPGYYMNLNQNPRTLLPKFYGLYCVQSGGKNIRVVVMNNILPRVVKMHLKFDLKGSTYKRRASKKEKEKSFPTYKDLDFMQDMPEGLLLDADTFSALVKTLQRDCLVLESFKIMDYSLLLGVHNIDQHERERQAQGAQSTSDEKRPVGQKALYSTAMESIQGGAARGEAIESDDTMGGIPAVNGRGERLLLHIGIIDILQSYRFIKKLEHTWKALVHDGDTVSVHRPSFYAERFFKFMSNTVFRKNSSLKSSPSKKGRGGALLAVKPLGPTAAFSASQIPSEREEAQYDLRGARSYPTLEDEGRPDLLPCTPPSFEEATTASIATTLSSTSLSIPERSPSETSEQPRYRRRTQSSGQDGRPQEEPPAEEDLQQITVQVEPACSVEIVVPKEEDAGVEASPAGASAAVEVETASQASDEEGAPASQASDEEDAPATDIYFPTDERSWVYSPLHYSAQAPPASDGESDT
row,Structure (SMILES),Activity [%]
1,COc1ccc(-c2nc3cc(-c4csc(C(=O)NCC(C)(C)C)c4)cnc3[nH]2)cc1,86
2,COc1ccc(-c2nc3cc(-c4csc(C(=O)NCC(C)C)c4)cnc3[nH]2)cc1,88
3,COc1ccc(-c2nc3cc(-c4csc(C(=O)NCCC(C)C)c4)cnc3[nH]2)cc1,93
